ChEMBL document CHEMBL1275524, “Activities of antifungal agents against yeasts and filamentous fungi: assessment according to the methodology of the European Committee on Antimicrobial Susceptibility Testing” (2008)
Converted amounts (≈) assume the structure as drawn.

Columns and labels:
Candida parapsilosis = assay: Antifungal activity against Candida parapsilosis by EUCAST method; assay type: functional; settings: Lodderomyces parapsilosis
Summary of the method: (§1)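 Broth microdilution in flat-bottom plates in RPMI 1640 with 2% glucose; inoculum 0.5 × 105 to 2.5 × 10^5 CFU/ml. MICs were read spectrophotometrically at 24 h. AMB endpoint: ≥90% growth reduction vs drug-free control well. Azole and CPF endpoint: 50% reduction in optical density. MFC was taken as the lowest concentration giving 99% killing.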

Pichia kudriavzevii = assay: Antifungal activity against Candida krusei by EUCAST method; assay type: functional; summary of the method: as §1
Clavispora lusitaniae = assay: Antifungal activity against Candida lusitaniae by EUCAST method; assay type: functional; summary of the method: as §1
Candida tropicalis = assay: Antifungal activity against Candida tropicalis by EUCAST method; assay type: functional; summary of the method: as §1
[1] = tested on: Meyerozyma guilliermondii; assay: Antifungal activity against Candida guilliermondii by EUCAST method; assay type: functional; summary of the method: as §1
Saccharomyces cerevisiae = assay: Antifungal activity against Saccharomyces cerevisiae by EUCAST method; assay type: functional
Summary of the method: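 EUCAST broth microdilution for yeasts in flat-bottom plates, RPMI 1640 with 2% glucose, inoculum 0.5 × 105 to 2.5 × 10^5 CFU/ml. […] MFC is the lowest concentration giving 99% killing.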

[2] = Antifungal activity against Cryptococcus neoformans var. neoformans by EUCAST method; assay type: functional; settings: Cryptococcus deneoformans
Summary of the method: (§2)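 EUCAST yeast microdilution, modified for nonfermentative yeasts: plates were sealed and agitated at 350 rpm and 30°C for 48 h.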

Cryptococcus gattii = assay: Antifungal activity against Cryptococcus neoformans var. gattii by EUCAST method; assay type: functional, Cryptococcus bacillisporus; summary of the method: as §2
Trichosporon inkin = assay: Antifungal activity against Trichosporon inkin by EUCAST method; assay type: functional
Summary of the method: (§3)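 Nonfermentative yeasts were tested by the EUCAST microdilution recommendations with one change: plates were sealed and agitated at 350 rpm and 30°C for 48 h.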

Trichosporon asahii = assay: Antifungal activity against Trichosporon asahii by EUCAST method; assay type: functional; summary of the method: as §3
Geotrichum candidum = assay: Antifungal activity against Geotrichum candidum by EUCAST method; assay type: functional
Aspergillus fumigatus = assay: Antifungal activity against Aspergillus fumigatus by EUCAST method; assay type: functional
Aspergillus terreus = assay: Antifungal activity against Aspergillus terreus by EUCAST method; assay type: functional
Aspergillus flavus = assay: Antifungal activity against Aspergillus flavus by EUCAST method; assay type: functional
Aspergillus niger = assay: Antifungal activity against Aspergillus niger by EUCAST method; assay type: functional
Rhizomucor = assay: Antifungal activity against Rhizomucor species by EUCAST method; assay type: functional; settings: read-out: MEC
Summary of the method: (§4)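 Broth microdilution following the EUCAST reference procedure for spore-forming moulds, in flat-bottom plates with RPMI 1640 plus 2% glucose. Inoculum was 2 × 10^5 to 5 × 10^5 CFU/ml. MICs were read visually at 24 and 48 h as 100% growth reduction versus a drug-free control for polyenes and azoles. MEC was used for caspofungin. Tests were run in duplicate and repeated twice.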

Lichtheimia corymbifera = assay: Antifungal activity against Absidia corymbifera by EUCAST method; assay type: functional; settings: read-out: MEC
Absidia = assay: Antifungal activity against Absidia species by EUCAST method; assay type: functional; settings: read-out: MEC
[3] = Antifungal activity against Rhizopus microsporus var. oligosporus by EUCAST method; assay type: functional; summary of the method: as §4
Rhizopus arrhizus = assay: Antifungal activity against Rhizopus oryzae by EUCAST method; assay type: functional; settings: read-out: MEC; summary of the method: as §4
Rhizopus = assay: Antifungal activity against Rhizopus species by EUCAST method; assay type: functional; settings: read-out: MEC; summary of the method: as §4
Mucor hiemalis = assay: Antifungal activity against Mucor hiemalis by EUCAST method; assay type: functional; settings: read-out: MEC
Mucor = assay: Antifungal activity against Mucor species by EUCAST method; assay type: functional; settings: read-out: MEC
Cunninghamella = assay: Antifungal activity against Cunninghamella species by EUCAST method; assay type: functional; settings: read-out: MEC
Lomentospora prolificans = assay: Antifungal activity against Scedosporium prolificans by EUCAST method; assay type: functional; settings: read-out: MEC; summary of the method: as §4
Scedosporium apiospermum = assay: Antifungal activity against Scedosporium apiospermum by EUCAST method; assay type: functional; settings: read-out: MEC; summary of the method: as §4
Talaromyces marneffei = assay: Antifungal activity against Penicillium marneffei by EUCAST method; assay type: functional; settings: read-out: MEC
Penicillium sp. = assay: Antifungal activity against Penicillium species by EUCAST method; assay type: functional; settings: read-out: MEC
Fusarium solani = assay: Antifungal activity against Fusarium solani by EUCAST method; assay type: functional; settings: read-out: MEC
Fusarium oxysporum = assay: Antifungal activity against Fusarium oxysporum by EUCAST method; assay type: functional; settings: read-out: MEC
Sporothrix schenckii = assay: Antifungal activity against Sporothrix schenckii by EUCAST method; assay type: functional; settings: read-out: MEC; summary of the method: as §4
Curvularia lunata = assay: Antifungal activity against Curvularia lunata by EUCAST method; assay type: functional; settings: read-out: MEC
Summary of the method: (§5)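 Dematiaceous fungi were tested by the EUCAST spore-forming mold reference procedure: flat-bottom microdilution plates, RPMI 1640 plus 2% glucose, inoculum 2 × 105 to 5 × 10^5 CFU/ml. Endpoints were read visually at 24 and 48 h. Polyenes and azoles: 100% growth reduction vs drug-free control. CPF: minimum effective concentration. Run in duplicate and repeated twice.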

Curvularia australiensis = assay: Antifungal activity against Bipolaris australiensis by EUCAST method; assay type: functional; settings: read-out: MEC; summary of the method: as §5
[4] = Antifungal activity against Rhinocladiella aquaspersa by EUCAST method; assay type: functional; summary of the method: as §5

## CC[C@H](C)C[C@H](C)CCCCCCCCC(=O)N[C@H]1C[C@@H](O)[C@@H](NCCN)NC(=O)[C@@H]2[C@@H](O)CCN2C(=O)[C@H]([C@H](O)CCN)NC(=O)[C@H]([C@H](O)[C@@H](O)c2ccc(O)cc2)NC(=O)[C@@H]2C[C@@H](O)CN2C(=O)[C@H]([C@@H](C)O)NC1=O [CASPOFUNGIN]
Candida parapsilosis
  MIC: 0.82 µg/mL (≈ 0.75 µM)
Pichia kudriavzevii
  MIC: 0.58 µg/mL (≈ 0.53 µM)
Clavispora lusitaniae
  MIC: 0.32 µg/mL (≈ 0.293 µM)
Candida tropicalis
  MIC: 0.34 µg/mL (≈ 0.311 µM)
[1]
  MIC: 0.68 µg/mL (≈ 0.622 µM)
Saccharomyces cerevisiae
  MIC: 1.3 µg/mL (≈ 1.19 µM)
[2]
  MIC: 2.04 µg/mL (≈ 1.87 µM)
Cryptococcus gattii
  MIC: 5.33 µg/mL (≈ 4.88 µM)
Trichosporon inkin
  MIC: 5.33 µg/mL (≈ 4.88 µM)
Trichosporon asahii
  MIC: 4 µg/mL (≈ 3.66 µM)
Geotrichum candidum
  MIC: 3 µg/mL (≈ 2.74 µM)
Aspergillus fumigatus
  MIC: 0.45 µg/mL (≈ 0.412 µM)
Aspergillus fumigatus; read-out: MEC
  minimal effective concentration: 0.25 µg/mL
Aspergillus terreus
  MIC: 0.19 µg/mL (≈ 0.174 µM)
Aspergillus terreus; read-out: MEC
  minimal effective concentration: 0.125 µg/mL
Aspergillus flavus
  MIC: 0.28 µg/mL (≈ 0.256 µM)
Aspergillus flavus; read-out: MEC
  minimal effective concentration: 0.25 µg/mL
Aspergillus niger
  MIC: 0.36 µg/mL (≈ 0.329 µM)
Aspergillus niger; read-out: MEC
  minimal effective concentration: 0.25 µg/mL
Rhizomucor
  minimal effective concentration: > 8 µg/mL
Lichtheimia corymbifera
  minimal effective concentration: > 8 µg/mL
Absidia
  minimal effective concentration: > 8 µg/mL
[3]
  MEC: > 8 µg/mL
Rhizopus arrhizus
  minimal effective concentration: > 8 µg/mL
Rhizopus
  minimal effective concentration: > 8 µg/mL
Mucor hiemalis
  minimal effective concentration: > 8 µg/mL
Mucor
  minimal effective concentration: > 8 µg/mL
Cunninghamella
  minimal effective concentration: > 8 µg/mL
Lomentospora prolificans
  minimal effective concentration: > 8 µg/mL
Scedosporium apiospermum
  minimal effective concentration: > 8 µg/mL
Talaromyces marneffei
  minimal effective concentration: > 8 µg/mL
Penicillium sp.
  minimal effective concentration: > 8 µg/mL
Fusarium solani
  minimal effective concentration: > 8 µg/mL
Fusarium oxysporum
  minimal effective concentration: > 8 µg/mL
Sporothrix schenckii
  minimal effective concentration: > 8 µg/mL
Curvularia lunata
  minimal effective concentration: > 8 µg/mL
Curvularia australiensis
  minimal effective concentration: > 8 µg/mL
[4]
  MEC: > 8 µg/mL
